According to ChEMBL document CHEMBL5104214, “Efficient selective targeting of Candida CYP51 by oxadiazole derivatives designed from plant cuminaldehyde” (RSC Med Chem, 2022):
Converted amounts (≈) assume the structure as drawn.

Columns and labels:
[1] = test system: Candida albicans; assay: Antifungal activity against Candida albicans SC5314 assessed as inhibition of fungal growth at 100 ug/ml incubated for 24 hrs by spotting assay relative to control; format: functional; set-up: scale not given: the % may be the effect or the level left; settings: dose 100 µg/ml
How it was run: (§1)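 Spotting screen: SDA plates streaked with 0.1 ml culture at 10^4 CFU ml−1, 5 μl of compound applied, 24 h at 37 °C. C. albicans SC5314 or C. auris clinical isolate kept on SDA at 37 °C. Growth inhibition judged against untreated control.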

[2] = test system: [Candida] auris; assay: Antifungal activity against Candida auris clinical isolate assessed as inhibition of fungal growth at 100 ug/ml incubated for 24 hrs by spotting assay relative to control; format: functional, Candidozyma auris; set-up: scale not given: the % may be the effect or the level left; settings: dose 100 µg/ml; how it was run: as §1
[3] = test system: Candida albicans; assay: Antifungal activity against Candida albicans SC5314 assessed as inhibition of fungal growth incubated for 24 hrs by microdilution assay; format: functional
How it was run: (§2)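 Broth microdilution per CLSI. Inoculum 10^5 CFU mL−1, compounds at 1, 3, 5, 10, 25, 50, 100 and 200 μg ml−1, 37 °C for 24 h. Turbidity read at 570 nm. MIC50 is the concentration giving 50% growth inhibition, from curve fitting. Triplicate.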

[4] = test system: [Candida] auris; assay: Antifungal activity against Candida auris clinical isolate assessed as inhibition of fungal growth incubated for 24 hrs by microdilution assay; format: functional; settings: Candidozyma auris; how it was run: as §2
[5] = Cytotoxicity against human F180 cells assessed as cell growth inhibition at 6 times MIC50 against Candida albicans SC5314 incubated for 48 hrs by SRB assay; format: toxicity, cell-based; settings: f180, 48 h
How it was run: (§3)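 SRB assay on normal human skin fibroblasts F-180 in DMEM with 15% FBS, 37 °C, 5% CO2. Seeded 20 000 cells/well and left overnight, then compounds at 10, 20 and 30 μg ml−1 for 48 h; DMSO vehicle ≤0.1%. TCA fixation, 0.4% SRB stain, dye solubilised in 10 mM Tris, OD 492 nm. Six repeats.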

[6] = Cytotoxicity against human F180 cells assessed as cell growth inhibition at 1 times MIC50 against Candida auris incubated for 48 hrs by SRB assay; format: toxicity, cell-based; settings: f180, 48 h; how it was run: as §3
[7] = Cytotoxicity against human F180 cells assessed as cell growth inhibition at 3 times MIC50 against Candida albicans SC5314 incubated for 48 hrs by SRB assay; format: toxicity, cell-based; settings: f180, 48 h; how it was run: as §3
[8] = Cytotoxicity against human F180 cells assessed as cell growth inhibition at 2.3 times MIC50 against Candida auris incubated for 48 hrs by SRB assay; format: toxicity, cell-based; settings: f180, 48 h; how it was run: as §3
[9] = target: T1, Lanosterol 14-alpha demethylase (Candida albicans (strain SC5314 / ATCC MYA-2876) (Yeast), UniProt P10613); assay: Inhibition of candida albicans CYP51 using 7-ethoxyresorufin as fluorescent substrate incubated for 10 mins in the presence of NADPH by fluorescence based spectroscopic microtiter plate reader analysis
T1 sequence (P10613 whole entry): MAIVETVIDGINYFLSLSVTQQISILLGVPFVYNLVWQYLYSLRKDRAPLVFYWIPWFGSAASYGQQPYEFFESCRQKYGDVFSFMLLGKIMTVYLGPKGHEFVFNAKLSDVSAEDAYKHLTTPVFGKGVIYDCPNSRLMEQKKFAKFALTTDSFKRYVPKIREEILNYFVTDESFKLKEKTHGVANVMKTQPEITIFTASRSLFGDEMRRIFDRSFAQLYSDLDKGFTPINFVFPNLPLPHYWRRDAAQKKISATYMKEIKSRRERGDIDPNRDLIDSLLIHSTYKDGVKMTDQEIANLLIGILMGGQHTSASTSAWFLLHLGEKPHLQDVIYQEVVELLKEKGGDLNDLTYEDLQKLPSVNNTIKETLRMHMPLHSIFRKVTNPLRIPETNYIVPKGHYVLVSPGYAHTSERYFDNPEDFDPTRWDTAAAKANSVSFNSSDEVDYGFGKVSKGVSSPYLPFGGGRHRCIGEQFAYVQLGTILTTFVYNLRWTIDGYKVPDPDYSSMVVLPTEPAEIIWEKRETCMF
How it was run: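 CaCYP51 bactosomes in pH 7.4 phosphate buffer with 5 mM MgCl2 and the substrate 7-ethoxyresorufin. Inhibitor at 0, 0.1, 1, 10 and 100 μg ml−1. Started with 4 mM NADPH, shaken 10 min at 37 °C under yellow light. Resorufin read every 30 s (ex 572/em 604 nm). IC50 from curve fitting; fluconazole positive control.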

[10] = target: T1, Lanosterol 14-alpha demethylase; assay: Inhibition of Candida albicans CYP51 assessed as ergosterol level incubated for 18 hrs by GC/MS analysis relative to control
How it was run: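 C. albicans colony grown in SDB 18 h at 37 °C with compound at its MIC50; untreated cells as negative control. Washed, normalized cells saponified in 60% alcoholic KOH, 80 °C 1 h. Sterols hexane-extracted, silylated (MSTFA/TMCS), analysed by GC-MS with ergosterol standard for retention time. Content expressed as AUC treated/AUC untreated × 100.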

[11] = Cytotoxicity against human F180 cells assessed as cell growth inhibition at 10 times MIC50 against Candida albicans SC5314 incubated for 48 hrs by SRB assay; format: toxicity, cell-based; settings: f180, 48 h; how it was run: as §3
[12] = Cytotoxicity against human F180 cells assessed as cell growth inhibition at 15 times MIC50 against Candida auris incubated for 48 hrs by SRB assay; format: toxicity, cell-based; settings: f180, 48 h; how it was run: as §3
[13] = test system: Candida albicans; assay: Potency index, ratio of fluconazole MIC50 to test compound MIC50 for antifungal activity against Candida albicans SC5314 assessed as inhibition of fungal growth incubated for 24 hrs by microdilution assay; format: functional
How it was run: (§4)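 MIC50 ratio. MIC50 of fluconazole and of compound by broth microdilution: 10^5 CFU mL−1 inoculum, 1–200 μg ml−1, 37 °C for 24 h, turbidity at 570 nm, triplicate. Ratio taken as fluconazole MIC50 over compound MIC50.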

[14] = test system: [Candida] auris; assay: Potency index, ratio of fluconazole MIC50 to test compound MIC50 for antifungal activity against Candida auris clinical isolate assessed as inhibition of fungal growth incubated for 24 hrs by microdilution assay; format: functional, Candidozyma auris; how it was run: as §4
[15] = target: T1, Lanosterol 14-alpha demethylase; assay: Potency index, ratio of fluconazole IC50 to test compound IC50 for inhibition of Candida albicans CYP51 using 7-ethoxyresorufin as fluorescent substrate incubated for 10 mins in the presence of NADPH by fluorescence based spectroscopic microtiter plate reader analysis
How it was run: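 Ratio of fluconazole IC50 to compound IC50 against CaCYP51. Bactosomes with 7-ethoxyresorufin in pH 7.4 phosphate, 5 mM MgCl2. Inhibitor at 0–100 μg ml−1. Reaction started with 4 mM NADPH, 10 min at 37 °C, resorufin fluorescence ex 572/em 604 nm.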

[16] = target: Cytochrome P450 3A4 (Homo sapiens, UniProt P08684); assay: Inhibition of human CYP3A4 using luciferin-IPA as substrate preincubated for 10 mins followed by NADPH addition and measured after 30 mins by luminescence based assay; format: ADME
Cytochrome P450 3A4, sequence (P08684 whole entry): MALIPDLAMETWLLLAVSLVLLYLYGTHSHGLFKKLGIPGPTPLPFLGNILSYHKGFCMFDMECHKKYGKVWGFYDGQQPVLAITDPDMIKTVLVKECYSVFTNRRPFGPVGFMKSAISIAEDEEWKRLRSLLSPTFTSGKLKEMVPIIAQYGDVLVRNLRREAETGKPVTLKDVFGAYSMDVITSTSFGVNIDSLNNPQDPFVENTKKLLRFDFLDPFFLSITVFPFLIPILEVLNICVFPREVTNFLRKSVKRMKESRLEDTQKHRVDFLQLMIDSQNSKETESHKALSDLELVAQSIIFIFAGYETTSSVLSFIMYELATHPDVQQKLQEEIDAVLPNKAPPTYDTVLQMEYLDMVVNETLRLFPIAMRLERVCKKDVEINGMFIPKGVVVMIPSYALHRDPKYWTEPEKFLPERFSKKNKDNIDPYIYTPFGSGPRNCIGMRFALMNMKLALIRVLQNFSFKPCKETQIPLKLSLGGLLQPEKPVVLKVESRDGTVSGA

[17] = test system: CYP3A4 vs Candida albicans CYP51; assay: Selectivity index, ratio of IC50 for inhibition of human CYP3A4 using luciferin-IPA as substrate to IC50 for inhibition of candida albicans CYP51 using 7-ethoxyresorufin as fluorescent substrate; format: toxicity; settings: probe luciferin-IPA (CYP3A4), 7-ethoxyresorufin (CYP51)
[18] = Cytotoxicity against human F180 cells assessed as cell growth inhibition at 60 times MIC50 against Candida albicans SC5314 incubated for 48 hrs by SRB assay; format: toxicity, cell-based; settings: f180, 48 h; how it was run: as §3
[19] = Cytotoxicity against human F180 cells assessed as cell growth inhibition at 37.5 times MIC50 against Candida auris incubated for 48 hrs by SRB assay; format: toxicity, cell-based; settings: f180, 48 h; how it was run: as §3

| Compound | Activity [1] [%] | Activity [2] [%] | MIC50 [3] [µg/mL] | MIC50 [4] [µg/mL] | Activity [5] | Activity [6] | Activity [7] | Activity [8] | IC50 [9] [µM] | inhibition (INH) [10] [%] | Activity [11] | Activity [12] | Ratio [13] | Ratio [14] | Ratio IC50 [15] | IC50 [16] [mM] | selectivity ratio [17] | Activity [18] | Activity [19] |
| --- | --- | --- | --- | --- | --- | --- | --- | --- | --- | --- | --- | --- | --- | --- | --- | --- | --- | --- | --- |
| COc1cccc(Nc2nnc(-c3ccc(C(C)(C)C)cc3)o2)c1 | 57 | 86 | 5 (≈ 15.5 µM) | 30 (≈ 92.8 µM) | Non-Toxic | Non-Toxic |  |  |  |  |  |  |  |  |  |  |  |  |  |
| COc1cccc(Nc2nnc(-c3ccc(C(C)C)cc3)o2)c1 | 83 | 85 | 10 (≈ 32.3 µM) | 12 (≈ 38.8 µM) |  |  | Non-Toxic | Non-Toxic |  |  |  |  |  |  |  |  |  |  |  |
| OC(Cn1cncn1)(Cn1cncn1)c1ccc(F)cc1F [FLUCONAZOLE] |  |  | 25 (≈ 81.6 µM) | 600 (≈ 1960 µM) |  |  |  |  | 29 | 35.6 |  |  |  |  |  |  |  |  |  |
| CC(C)c1ccc(-c2nnc(Nc3ccc(F)cc3)o2)cc1 | 80 | 40 | 3 (≈ 10.1 µM) | 2.08 (≈ 7 µM) |  |  |  |  |  |  | Non-Toxic | Non-Toxic |  |  |  |  |  |  |  |
| CC(C)(C)c1ccc(-c2nnc(Nc3ccc(Cl)cc3)o2)cc1 | 99.3 | 99 | 0.5 (≈ 1.53 µM) | 0.8 (≈ 2.44 µM) |  |  |  |  | 2.75 | 70.3 |  |  | 50 | 750 | 10 | > 30.5 | > 10000 | Non-Toxic | Non-Toxic |
